pEC50: −log10 of the molar value.
Tests used:
Toxoplasma gondii = assay: ST_JUDE: Growth inhibition of to Toxoplasma gondii, in human U-2OS cells, as measured by luciferase.; type: functional, organism-based; conditions: RH, U2OS
Outline: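 T. gondii parasites engineered to express luciferase; drug sensitivity read by luminescence.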

Plasmodium falciparum [1] = assay: ST_JUDE: Cytotoxicity against Plasmodium falciparum SB-A6; type: functional, organism-based
Plasmodium falciparum [2] = assay: ST_JUDE: Plasmodium falciparum 3D7 EC50 (uM) as measured by SYBR green dye; type: functional, organism-based
Trypanosoma brucei = assay: ST_JUDE: Cytotoxicity using luciferase to measure ATP as an indicator of the viability of Trypanosoma brucei; type: functional, organism-based
Plasmodium falciparum [3] = assay: ST_JUDE: Cytotoxicity against Plasmodium falciparum K1; type: functional, organism-based
Outline: (§1)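 Asexual P. falciparum grown in human erythrocytes, exposed to compounds for 72 h, and growth read as the DNA quantity in treated versus control cultures. Dose-response run at 12 concentrations from 10 μM to 5 nM.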

Plasmodium falciparum [4] = assay: ST_JUDE: Cytotoxicity against Plasmodium falciparum Dd2; type: functional, organism-based
[5] = ST_JUDE: Cytotoxicity using luciferase to measure ATP as an indicator of the viability of human epithelial hepatocellular carcinoma cells (HepG2); type: toxicity, cell-based
Plasmodium falciparum [6] = assay: ST_JUDE: Plasmodium falciparum K1 EC50 (uM) as measured by SYBR green dye; type: functional, organism-based
Plasmodium falciparum [7] = assay: ST_JUDE: Cytotoxicity against Plasmodium falciparum V1/S; type: functional, organism-based
Plasmodium falciparum [8] = assay: ST_JUDE: Cytotoxicity against Plasmodium falciparum D10 transfected with yeast DHOD; type: functional, organism-based
Plasmodium falciparum [9] = assay: ST_JUDE: Cytotoxicity against Plasmodium falciparum 3D7; type: functional, organism-based; outline: as §1
Plasmodium falciparum [10] = assay: ST_JUDE: Cytotoxicity against Plasmodium falciparum W2; type: functional, organism-based
Leishmania major = assay: ST_JUDE: Cytotoxicity using Alamar Blue to measure viability of Leishmania major; type: functional, organism-based
Outline: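 L. major promastigotes; drug susceptibility read with Alamar Blue.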

[11] = ST_JUDE: Cytotoxicity using luciferase to measure ATP as an indicator of the viability of human epithelial embryonic kidney cells (HEK293); type: toxicity, cell-based
[12] = ST_JUDE: Cytotoxicity using luciferase to measure ATP as an indicator of the viability of human foreskin fibroblast cells (BJ); type: toxicity, cell-based
[13] = ST_JUDE: Cytotoxicity using luciferase to measure ATP as an indicator of the viability of human Burkitt''s lymphoma lymphoblast cells (Raji); type: toxicity, cell-based

Compound	pEC50 (Toxoplasma gondii)	pEC50 (Plasmodium falciparum [1])	pEC50 (Plasmodium falciparum [2])	pEC50 (Trypanosoma brucei)	pEC50 (Plasmodium falciparum [3])	pEC50 (Plasmodium falciparum [4])	pEC50 [5]	pEC50 (Plasmodium falciparum [6])	pEC50 (Plasmodium falciparum [7])	pEC50 (Plasmodium falciparum [8])	pEC50 (Plasmodium falciparum [9])	pEC50 (Plasmodium falciparum [10])	pEC50 (Leishmania major)	pEC50 [11]	pEC50 [12]	pEC50 [13]
Cc1ccc2c(c1)N(C)/C(=C/c1cccc[n+]1C)S2	< 4.90	5.99	6.61	5.98	6.17	6.19	< 4.64	6.75	6.25	6.07	6.23	5.96	7.97	< 4.64	< 4.64	5.66
CC(=O)c1cccc(NC(=O)C2c3ccccc3C(=O)N(CC(C)C)C2c2cccs2)c1 (centres undefined)	< 4.63	6.38	6.71	5.23	6.45	6.41	< 4.36	6.55	6.43	6.39	6.44	< 4.96	< 4.73	< 4.36	< 4.36	< 4.36
Cc1ccc(C)c(NC(=O)CC2C(=O)N(c3ccccc3)C(=S)N2Cc2ccco2)c1 (centres undefined)	< 4.62	6.41	6.59	< 4.37	5.57	6.37	< 4.36	6.40	6.44	6.35	5.60	6.53	< 4.72	< 4.36	< 4.36	4.39
COc1ccc(C2CC(=O)C3=C(C2)NC(=O)CC3c2ccc(Br)cc2)cc1OC (centres undefined)	< 4.58	5.83	5.94	4.59	5.96	6.13	< 4.32	6.19	5.75	5.75	5.98	5.11	< 4.69	< 4.32	< 4.32	< 4.32
Cc1oc2c(c1C(=O)NCCC(C)C)C(=O)c1ccccc1C2=O	< 4.63	5.95	5.12	5.62	5.93	5.63	< 4.37	6.37	< 4.96	6.07	5.91	< 4.96	< 4.74	< 4.37	< 4.37	< 4.37
CCO/C(O)=C1\C(C)=NC2=C(C(=O)CC(c3ccc(OC)c(OC)c3)C2)C1c1ccccc1Cl (centres undefined)	< 4.61	7.25	7.22	5.02	7.04	7.22	< 4.35	6.86	6.93	7.24	7.15	7.78	< 4.72	< 4.35	< 4.35	< 4.35
Cc1ccc2c(c1)S/C(=C\c1sc3ccccc3[n+]1C)N2CCO	< 4.89	6.22	6.44	4.96	6.25	6.37	< 4.63	6.85	6.24	6.36	6.26	6.31	6.95	< 4.63	< 4.63	5.51
CCCCCOc1ccc(N(C(C)=O)C2=C(N3CCCCC3)C(=O)c3ccccc3C2=O)cc1	< 4.79	6.96	6.14	5.38	6.89	6.12	5.01	6.43	6.95	7.21	6.71	6.41	< 4.90	< 4.53	< 4.53	5.39
CSC(=S)N/N=C(\c1ccccc1)c1ccccn1	5.79	6.48	6.64	5.66	6.06	9.10	< 4.37	6.44	6.39	6.40	6.25	< 4.96	< 4.74	< 4.37	< 4.37	7.48
O=[N+]([O-])c1cc(CN2CCN(c3cccc(C(F)(F)F)c3)CC2)c2cccnc2c1O	< 4.76	6.19	5.89	5.87	< 5.09	6.10	< 4.50	5.92	< 5.09	5.97	6.17	< 5.09	< 4.87	< 4.50	< 4.50	< 4.50
CCO/C(O)=C1\C(C)=NC2=C(C(=O)CC(c3ccc(OC)c(OC)c3)C2)C1c1ccccc1C (centres undefined)	< 4.63	7.06	6.99	< 4.39	6.92	7.02	< 4.37	6.87	6.98	7.06	7.01	7.26	< 4.74	< 4.37	< 4.37	< 4.37
CO/C(O)=C1\C(C)=NC2=C(C(=O)CC(c3ccc(OC)c(OC)c3)C2)C1c1ccccc1C (centres undefined)	< 4.64	6.75	6.37	4.77	6.66	6.24	< 4.38	6.93	6.60	6.71	6.51	6.65	< 4.75	< 4.38	< 4.38	< 4.38
CCO/C(O)=C1\C(C)=NC2=C(C(=O)CC(c3ccc(OC)c(OC)c3)C2)C1c1cccc(Cl)c1 (centres undefined)	< 4.64	6.48	6.15	4.78	6.31	5.83	< 4.38	6.65	6.04	6.27	6.08	5.74	< 4.75	< 4.38	< 4.38	< 4.38
Cc1ccc(NC(=O)C2c3ccccc3C(=O)N(CC(C)C)C2c2cccs2)c(Cl)c1 (centres undefined)	< 4.62	6.13	6.33	5.10	< 4.95	6.01	< 4.36	6.13	5.93	6.20	< 4.95	6.07	< 4.72	< 4.36	< 4.36	< 4.36
Cc1cccc(N2CCN(Cc3ccccc3O)CC2)c1C	< 4.75	7.53	5.97	< 4.50	6.45	6.20	< 4.49	6.27	6.40	6.09	6.01	6.02	< 4.85	< 4.49	< 4.49	< 4.49
CC(C)c1ccccc1Oc1c(C(F)(F)F)oc2c(CN3CCN(C)CC3)c(O)ccc2c1=O	< 4.94	6.48	6.14	< 4.70	6.80	5.74	< 4.68	6.65	6.75	6.64	6.73	6.60	6.49	< 4.68	< 4.68	< 4.68
CCO/C(O)=C1\C(C)=NC2=C(C(=O)CC(c3ccc(OC)c(OC)c3)C2)C1c1ccc([N+](=O)[O-])cc1 (centres undefined)	< 4.62	6.64	6.75	5.08	6.57	6.22	< 4.36	6.92	6.22	6.57	6.77	6.62	< 4.73	< 4.36	< 4.36	< 4.36
O=C(c1ccccc1)N1CCN(c2ccccc2NC(=O)C(Cl)(Cl)Cl)CC1	< 4.73	5.87	5.84	4.57	6.08	5.56	< 4.47	6.06	5.95	5.38	6.04	< 5.06	< 4.84	< 4.47	< 4.47	< 4.47
O=S(=O)(c1ccc(Cl)cc1)N1CCN(C(=S)NCc2ccco2)CC1	< 4.78	5.35	5.82	4.60	5.94	6.07	< 4.52	5.90	5.62	5.46	6.06	6.09	< 4.89	< 4.52	< 4.52	< 4.52

— ChEMBL document CHEMBL1154198, “Chemical genetics of Plasmodium falciparum” (Nature, 2010)
